# Data from ChEMBL document CHEMBL3351454, “Design, synthesis, antimicrobial evaluation and molecular docking studies of some new thiophene, pyrazole and pyridone derivatives bearing sulfisoxazole moiety” (2014).
# Active and inactive are the calls of the source. No cut-off for these calls is given here.
# Assays:
# Type in all cases: functional
# Geotrichum candidum [1] = experiment: Antifungal activity against Geotrichum candidum RCMB 05097 assessed as absence of turbidity after 48 hrs; details: RCMB 05097, 48 h
# Procedure, shortened: (§1)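 Broth microdilution in Sabouraud liquid medium. DMF stocks at 1000 µg/mL were diluted in broth to give twofold serial dilutions over 500–0.007 µg/mL. Fungal inoculum was about 10^4 CFU/mL in 96-well plates, sealed and incubated at 25 °C for 48 h in a humid chamber. MIC was taken as the lowest concentration with no visible turbidity. DMF and uninoculated-medium controls were included.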
# Aspergillus fumigatus [2] = experiment: Antifungal activity against Aspergillus fumigatus RCMB 02568 assessed as inhibition zone at 5 mg/ml after 48 hrs; details: RCMB 02568, 48 h, read-out: IZ
# Procedure, shortened: (§2)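 Disk diffusion on nutrient agar seeded with 10^4 CFU/mL fungus. Sterile filter-paper disks carried 100 µL of a 5 mg/mL DMF solution, and DMF alone served as control. Plates were incubated at 25 °C for 48 h. Mean inhibition zone in mm ± SD was read beyond the 6 mm diameter, in triplicate.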
# Bacillus subtilis [3] = experiment: Antimicrobial activity against Bacillis subtilis RCMB 010067 assessed as inhibition zone at 5 mg/ml after 24 hrs; details: RCMB 010067, 24 h, read-out: IZ
# Procedure, shortened: (§3)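 Agar diffusion on nutrient agar seeded with 10^6 CFU/mL bacteria. Filter-paper disks were loaded with 100 µL of a 5 mg/mL compound solution in DMF, with a DMF-only control. Incubation was 37 °C for 24 h. Inhibition zone in mm (mean ± SD, triplicate plates) was measured beyond the 6 mm diameter.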
# Aspergillus fumigatus [4] = experiment: Antifungal activity against Aspergillus fumigatus RCMB 02568 assessed as absence of turbidity after 48 hrs; details: RCMB 02568, 48 h; procedure, shortened: as §1
# [5] = tested on: Staphylococcus epidermidis; experiment: Antimicrobial activity against Staphylococcus epidermidis RCMB 010024 assessed as absence of turbidity after 24 hrs; details: RCMB 010024, 24 h
# Procedure, shortened: as §1, with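 “Müller–Hinton broth.” for “Sabouraud liquid medium.”, “Bacterial” for “Fungal”, “10^6” for “10^4”, “37” for “25”, “24” for “48”, “included. Only compounds giving zones >10 mm were tested.” for “included.”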
# Geotrichum candidum [6] = experiment: Antifungal activity against Geotrichum candidum RCMB 05097 assessed as inhibition zone at 5 mg/ml after 48 hrs; details: RCMB 05097, 48 h, read-out: IZ; procedure, shortened: as §2
# [7] = tested on: Syncephalastrum racemosum; experiment: Antifungal activity against Syncephalastrum racemosum RCMB 05922 assessed as absence of turbidity after 48 hrs; details: RCMB 05922, 48 h
# Streptococcus pneumoniae [8] = experiment: Antimicrobial activity against Streptococcus pneumoniae RCMB 010010 assessed as absence of turbidity after 24 hrs; details: RCMB 010010, 24 h
# Procedure, shortened: as §1, with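 “Müller–Hinton broth.” for “Sabouraud liquid medium.”, “Bacterial” for “Fungal”, “10^6” for “10^4”, “37” for “25”, “24” for “48”, “included. Only compounds giving zones >10 mm were tested.” for “included.”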
# Bacillus subtilis [9] = experiment: Antimicrobial activity against Bacillis subtilis RCMB 010067 assessed as absence of turbidity after 24 hrs; details: RCMB 010067, 24 h
# Procedure, shortened: as §1, with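 “Müller–Hinton broth.” for “Sabouraud liquid medium.”, “Bacterial” for “Fungal”, “10^6” for “10^4”, “37” for “25”, “24” for “48”, “included. Only compounds giving zones >10 mm were tested.” for “included.”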
# Klebsiella pneumoniae [10] = experiment: Antimicrobial activity against Klebsiella pneumoniae RCMB 010093 assessed as absence of turbidity after 24 hrs; details: RCMB 010093, 24 h
# Procedure, shortened: as §1, with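 “Müller–Hinton broth.” for “Sabouraud liquid medium.”, “Bacterial” for “Fungal”, “10^6” for “10^4”, “37” for “25”, “24” for “48”, “included. Only compounds giving zones >10 mm were tested.” for “included.”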
# Escherichia coli [11] = experiment: Antimicrobial activity against Escherichia coli RCMB 010052 assessed as absence of turbidity after 24 hrs; details: RCMB 010052, 24 h
# Procedure, shortened: as §1, with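 “Müller–Hinton broth.” for “Sabouraud liquid medium.”, “Bacterial” for “Fungal”, “10^6” for “10^4”, “37” for “25”, “24” for “48”, “included. Only compounds giving zones >10 mm were tested.” for “included.”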
# Proteus vulgaris [12] = experiment: Antimicrobial activity against Proteus vulgaris RCMB 010085 assessed as absence of turbidity after 24 hrs
# Procedure, shortened: as §1, with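 “Müller–Hinton broth.” for “Sabouraud liquid medium.”, “Bacterial” for “Fungal”, “10^6” for “10^4”, “37” for “25”, “24” for “48”, “included. Only compounds giving zones >10 mm were tested.” for “included.”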
# [13] = tested on: Syncephalastrum racemosum; experiment: Antifungal activity against Syncephalastrum racemosum RCMB 05922 assessed as inhibition zone at 5 mg/ml after 48 hrs; details: RCMB 05922, 48 h, read-out: IZ
# Proteus vulgaris [14] = experiment: Antimicrobial activity against Proteus vulgaris RCMB 010085 assessed as inhibition zone at 5 mg/ml after 24 hrs; details: for zone of inhibition at 5000 µg/mL: RCMB 010085, 24 h, read-out: IZ; procedure, shortened: as §3
# Escherichia coli [15] = experiment: Antimicrobial activity against Escherichia coli RCMB 010052 assessed as inhibition zone at 5 mg/ml after 24 hrs; details: RCMB 010052, 24 h, read-out: IZ; procedure, shortened: as §3
# Klebsiella pneumoniae [16] = experiment: Antimicrobial activity against Klebsiella pneumoniae RCMB 010093 assessed as inhibition zone at 5 mg/ml after 24 hrs; details: RCMB 010093, 24 h, read-out: IZ; procedure, shortened: as §3
# [17] = tested on: Staphylococcus epidermidis; experiment: Antimicrobial activity against Staphylococcus epidermidis RCMB 010024 assessed as inhibition zone at 5 mg/ml after 24 hrs; details: RCMB 010024, 24 h, read-out: IZ; procedure, shortened: as §3
# Streptococcus pneumoniae [18] = experiment: Antimicrobial activity against Streptococcus pneumoniae RCMB 010010 assessed as inhibition zone at 5 mg/ml after 24 hrs; details: RCMB 010010, 24 h, read-out: IZ; procedure, shortened: as §3
MIC (Geotrichum candidum [1]),MIC (Aspergillus fumigatus [4]),MIC [5],MIC [7],MIC (Streptococcus pneumoniae [8]),MIC (Bacillus subtilis [9]),MIC (Klebsiella pneumoniae [10]),MIC (Escherichia coli [11]),"MIC (Proteus vulgaris [12]; RCMB 010085, 24 h)",MIC (Proteus vulgaris [12]),SMILES,zone of inhibition at 5000 µg/mL (Aspergillus fumigatus [2]),zone of inhibition at 5000 µg/mL (Bacillus subtilis [3]),zone of inhibition at 5000 µg/mL (Geotrichum candidum [6]),zone of inhibition at 5000 µg/mL [13],zone of inhibition at 5000 µg/mL (Proteus vulgaris [14]),zone of inhibition at 5000 µg/mL (Escherichia coli [15]),zone of inhibition at 5000 µg/mL (Klebsiella pneumoniae [16]),zone of inhibition at 5000 µg/mL [17],zone of inhibition at 5000 µg/mL (Streptococcus pneumoniae [18]),Activity (Proteus vulgaris [14])
0.03 mg/L,0.49 mg/L,0.12 mg/L,3.9 mg/L,0.06 mg/L,0.007 mg/L,0.03 mg/L,0.24 mg/L,0.98 mg/L,,CC(=O)OC[C@H]1O[C@@H](Sc2c(C#N)c(-c3ccc(Cl)cc3)c(C#N)c(=O)n2-c2ccc(S(=O)(=O)Nc3onc(C)c3C)cc2)[C@H](OC(C)=O)[C@@H](OC(C)=O)[C@@H]1OC(C)=O,22.3 mm,29.8 mm,25.8 mm,20.3 mm,21.2 mm,23.2 mm,25.8 mm,24.2 mm,25.1 mm,
0.49 mg/L,0.98 mg/L,3.9 mg/L,0.98 mg/L,0.98 mg/L,0.12 mg/L,3.9 mg/L,7.81 mg/L,,inactive,C=CCNc1sc(C(C)=O)c(N)c1C(=O)Nc1ccc(S(=O)(=O)Nc2onc(C)c2C)cc1,20.6 mm,23.7 mm,21.9 mm,21.1 mm,,18.3 mm,18.9 mm,19.3 mm,20.6 mm,inactive
0.12 mg/L,0.06 mg/L,0.98 mg/L,0.007 mg/L,0.98 mg/L,0.24 mg/L,0.98 mg/L,0.007 mg/L,15.6 mg/L,,CC(=O)c1sc(NC23CC4CC(CC(C4)C2)C3)c(C(=O)Nc2ccc(S(=O)(=O)Nc3onc(C)c3C)cc2)c1N,25.3 mm,22.9 mm,24.6 mm,26.9 mm,17.4 mm,29.9 mm,20.3 mm,20.9 mm,21.6 mm,
0.49 mg/L,0.98 mg/L,1.95 mg/L,3.9 mg/L,0.98 mg/L,0.24 mg/L,0.98 mg/L,3.9 mg/L,7.81 mg/L,,Cc1noc(NS(=O)(=O)c2ccc(-n3c(S)c(C#N)c(-c4cccnc4)c(C#N)c3=O)cc2)c1C,21.2 mm,22.6 mm,22 mm,19.2 mm,17.6 mm,19.2 mm,21 mm,20 mm,21.3 mm,
125 mg/L,0.03 mg/L,3.9 mg/L,0.12 mg/L,0.49 mg/L,1.95 mg/L,15.6 mg/L,7.81 mg/L,1.95 mg/L,,COc1ccc(-c2[nH]nc(N)c2C(=O)Nc2ccc(S(=O)(=O)Nc3onc(C)c3C)cc2)cc1,26.1 mm,20.4 mm,13.6 mm,24.4 mm,19.6 mm,17.8 mm,17.1 mm,18.9 mm,22 mm,
0.03 mg/L,0.49 mg/L,0.49 mg/L,3.9 mg/L,0.06 mg/L,0.03 mg/L,0.12 mg/L,0.12 mg/L,3.9 mg/L,,Cc1noc(NS(=O)(=O)c2ccc(NC(=O)/C(C#N)=C/c3cccnc3)cc2)c1C,23.4 mm,26.2 mm,25.6 mm,18.7 mm,19.3 mm,23.7 mm,24.2 mm,22.3 mm,24.6 mm,
0.49 mg/L,0.24 mg/L,3.9 mg/L,0.06 mg/L,1.95 mg/L,1.95 mg/L,0.06 mg/L,31.2 mg/L,7.81 mg/L,,CCOc1ccc(-n2nc(C(=O)Nc3ccc(S(=O)(=O)Nc4onc(C)c4C)cc3)c(N)c2C#N)cc1,23 mm,19.6 mm,21.9 mm,24.6 mm,18.2 mm,16.4 mm,25.1 mm,18.9 mm,20 mm,
0.24 mg/L,0.98 mg/L,0.49 mg/L,1.95 mg/L,0.49 mg/L,0.12 mg/L,0.24 mg/L,0.98 mg/L,3.9 mg/L,,Cc1noc(NS(=O)(=O)c2ccc(-n3c(S)c(C#N)c(-c4ccc(Cl)cc4)c(C#N)c3=O)cc2)c1C,21.6 mm,24.4 mm,22.8 mm,20.2 mm,19.3 mm,20.6 mm,23.2 mm,20.2 mm,22.3 mm,
0.12 mg/L,0.49 mg/L,0.98 mg/L,0.98 mg/L,0.24 mg/L,0.12 mg/L,0.24 mg/L,0.98 mg/L,7.81 mg/L,,Cc1noc(NS(=O)(=O)c2ccc(-n3c(S)c(C#N)c(-c4ccco4)c(C#N)c3=O)cc2)c1C,22 mm,23.6 mm,24.3 mm,20.6 mm,18.3 mm,21.6 mm,22.6 mm,21.4 mm,22.6 mm,
7.81 mg/L,7.81 mg/L,31.2 mg/L,15.6 mg/L,7.81 mg/L,7.81 mg/L,125 mg/L,125 mg/L,500 mg/L,,Cc1noc(NS(=O)(=O)c2ccc(NC(=O)c3cn[nH]c3N)cc2)c1C,18.6 mm,18 mm,18.9 mm,17.2 mm,11 mm,13 mm,14.6 mm,16.1 mm,17.8 mm,
0.98 mg/L,0.98 mg/L,7.81 mg/L,1.95 mg/L,0.98 mg/L,0.49 mg/L,0.49 mg/L,31.2 mg/L,15.6 mg/L,,COc1ccc(-c2c(C#N)c(N)n(-c3ccc(S(=O)(=O)Nc4onc(C)c4C)cc3)c(=O)c2C#N)cc1,20.6 mm,22.2 mm,20.9 mm,19.7 mm,17.2 mm,16.2 mm,22.3 mm,18.1 mm,20.3 mm,
